Experimental data from ChEMBL document CHEMBL1133010, “Structure-function studies of polymyxin B nonapeptide: implications to sensitization of gram-negative bacteria” (J Med Chem, 2000).
In brackets after ≈: the same amount, converted by molar mass. Blank lines part the entries; values can stand above or below the compound they belong to.

What was measured:
Assay type in all cases: functional
Escherichia coli [1] = experiment: Antimicrobial activity against Escherichia coli (Escherichia coli)
How it was run: (§1)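 Clinical isolates grown on nutrient agar and kept at 4 °C. Overnight culture in isotonic sensitest broth (ISB) adjusted to 1 × 10^5 CFU/mL and inoculated into wells holding a 2-fold serial dilution (1000-0.5 µg/mL) of test agent in ISB. Incubated 20 h at 37 °C. MIC is the lowest concentration with no visible growth. 4-8 separate tests, varying by no more than one dilution.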

Escherichia coli [2] = experiment: Relative sensitizing activity against Escherichia coli was determined as a percent of pPMBN (50 ug/mL) as a control
How it was run: (§2)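 Clinical isolates at 1 × 10^5 CFU per well, in ISB with a 2-fold serial dilution (1000-0.5 µg/mL) of novobiocin. Peptide added at 50 µg/mL final. Incubated 20 h at 37 °C and read by visible growth. Sensitizing activity is the fold drop in novobiocin MIC with versus without peptide, expressed as percent of that given by 50 µg/mL pPMBN.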

Klebsiella pneumoniae [3] = experiment: Antimicrobial activity against Klebsiella pneumoniae (Klebsiella pneumoniae); how it was run: as §1
Klebsiella pneumoniae [4] = experiment: Relative sensitizing activity against Klebsiella pneumoniae was determined as a percent of pPMBN (50 ug/mL) as a control; how it was run: as §2
Escherichia coli [5] = experiment: Inhibitory concentration required to displace dansyl-PMBN (0.55 uM) from maximal specific binding to Escherichia coli LPS
How it was run: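 Fluorescence displacement assay. E. coli LPS (3 µg/mL, ~2 × 10^-7 M) in 5 mM HEPES pH 7.2 was pre-equilibrated with dansyl-PMBN (0.55 µM). Peptide was added stepwise at 5-min intervals from 1 × 10^-5 to 1 × 10^-3 M stocks. Fluorescence read at excitation 340 nm and emission 485 nm after each addition. Percent inhibition was plotted against concentration to give maximal and 50% displacement. 2-3 repeats.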

Pseudomonas aeruginosa = experiment: Minimal inhibitory concentration of compound required against Pseudomonas aeruginosa was evaluated
How it was run: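 P. aeruginosa clinical isolate kept on nutrient agar at 4 °C. Overnight culture in isotonic sensitest broth adjusted to 1 × 10^5 CFU/mL and added to serial 2-fold dilutions (1000-0.5 µg/mL) of test agent in the same broth. MIC is the lowest concentration with no visible growth after 20 h at 37 °C. 4-8 separate tests, varying by no more than one dilution.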

Klebsiella pneumoniae [6] = experiment: Minimal inhibitory concentration of compound required against Klebsiella pneumoniae was evaluated; Inactive; how it was run: as §1
Escherichia coli [7] = experiment: Minimal inhibitory concentration of compound required against Escherichia coli was evaluated; Inactive; how it was run: as §1

Compound: CC(C)C[C@@H]1NC(=O)[C@H](Cc2ccccc2)NC(=O)[C@H](CCN)NC(=O)[C@@H](NC(=O)[C@H](CCN)NC(=O)[C@@H](N)[C@@H](C)O)CCNC(=O)[C@H]([C@@H](C)O)NC(=O)[C@H](CCN)NC(=O)[C@H](CCN)NC1=O
IC50 (Escherichia coli [5]; Escherichia coli): 8 µM

Compound: CC(C)C[C@@H]1NC(=O)[C@@H](Cc2ccccc2)NC(=O)[C@H](CCN)NC(=O)[C@@H](NC(=O)[C@H](CCN)NC(=O)[C@@H](N)[C@@H](C)O)CCNC(=O)[C@H]([C@@H](C)O)NC(=O)[C@H](CCN)NC(=O)[C@H](CCN)NC1=O (stereo in doubt; form 1) [listing 1 of 2 here]
MIC (Pseudomonas aeruginosa): 8 µg/mL (≈ 8.31 µM)
Activity (Escherichia coli [2]): 100%
MIC (Klebsiella pneumoniae [6]): ≥ 1000 µg/mL
MIC (Escherichia coli [7]): ≥ 1000 µg/mL
Activity (Klebsiella pneumoniae [4]): 100%

Compound: CC(C)C[C@@H]1NC(=O)[C@@H](Cc2ccccc2)NC(=O)[C@H](CN)NC(=O)[C@@H](NC(=O)[C@H](CN)NC(=O)[C@@H](N)[C@@H](C)O)CNC(=O)[C@H]([C@@H](C)O)NC(=O)[C@H](CN)NC(=O)[C@H](CN)NC1=O
IC50 (Escherichia coli [5]; Escherichia coli): 30 µM

Compound: CC(C)C[C@@H]1NC(=O)[C@@H](Cc2ccccc2)NC(=O)[C@H](CCN)NC(=O)[C@@H](NC(=O)[C@H](CCN)NC(=O)[C@@H](N)[C@@H](C)O)CCNC(=O)[C@H]([C@@H](C)O)NC(=O)[C@H](CCN)NC(=O)[C@H](CCN)NC1=O (stereo in doubt; form 2)
IC50 (Escherichia coli [5]): 3 µM

Compound: CC(C)C[C@@H]1NC(=O)[C@@H](Cc2ccccc2)NC(=O)[C@H](CCN)NC(=O)[C@@H](NC(=O)[C@H](CCN)NC(=O)[C@@H](N)[C@@H](C)O)CCNC(=O)[C@H]([C@@H](C)O)NC(=O)[C@H](CCN)NC(=O)[C@H](CCN)NC1=O (stereo in doubt; form 1) [listing 2 of 2 here]
IC50 (Escherichia coli [5]; Escherichia coli): 2.5 µM

More lines, main results first:

MIC (Escherichia coli [1]): 125 µg/mL (≈ 204 µM)
MIC (Klebsiella pneumoniae [3]): 250 µg/mL (≈ 408 µM)
Compound: CO[C@@H]1[C@@H](OC(N)=O)[C@@H](O)[C@H](Oc2ccc3c(O)c(NC(=O)c4ccc(O)c(CC=C(C)C)c4)c(=O)oc3c2C)OC1(C)C [NOVOBIOCIN]
MIC (Escherichia coli [2]): 125 µg/mL
MIC (Klebsiella pneumoniae [4]): 62 µg/mL

IC50 (Escherichia coli [5]; Escherichia coli): 15 µM
Compound: CC(C)C[C@@H]1NC(=O)[C@@H](Cc2ccccc2)NC(=O)[C@@H](NC(=O)[C@H](CCN)NC(=O)[C@H](CCN)NC(=O)[C@@H](N)[C@@H](C)O)CCNC(=O)[C@H]([C@@H](C)O)NC(=O)[C@H](CCN)NC(=O)[C@H](CCN)NC1=O

IC50 (Escherichia coli [5]; Escherichia coli): 35 µM
Compound: CC(C)C[C@@H]1NC(=O)[C@@H](Cc2ccccc2)NC(=O)[C@H](CCCCN)NC(=O)[C@@H](NC(=O)[C@H](CCCCN)NC(=O)[C@@H](N)[C@@H](C)O)CCCCNC(=O)[C@H]([C@@H](C)O)NC(=O)[C@H](CCCCN)NC(=O)[C@H](CCCCN)NC1=O

IC50 (Escherichia coli [5]): 0.5 µM
Compound: POLYMYXIN B

IC50 (Escherichia coli [5]; Escherichia coli): 8 µM
Compound: CC(C)C[C@@H]1NC(=O)[C@@H](Cc2ccccc2)NC(=O)[C@H](CCN)NC(=O)[C@@H](NC(=O)[C@H](CCN)NC(=O)[C@@H](N)[C@@H](C)O)CCCCNC(=O)[C@H]([C@@H](C)O)NC(=O)[C@H](CCN)NC(=O)[C@H](CCN)NC1=O
